Assay results pooled from the literature.
Compare with care: the assays were run in different laboratories.
UGT2B7: UDP-glucuronosyltransferase 2B7 (UGT2B7, Homo sapiens, UniProt P16662)

Structure (SMILES)	target or system	assay	system	conditions	endpoint	value
CCOC(=O)CC1SC(=NN=Cc2ccc(OC)cc2)NC1=O (stereo not drawn)	LLC-MK2	cell growth or viability, MTT		96 h, pH 7.2	CC50	399 µM
C[C@H](O)c1cc(C(=O)N[C@@H](C)Cn2ccc(-c3ccc(C#N)c(Cl)c3)n2)n[nH]1	UGT2B7	enzyme activity, inhibitor	human, liver microsomes		IC50	> 100 µM
CC(=O)O[C@@H]1c2c(ccc3ccc(=O)oc23)OC(C)(C)[C@@H]1OC(=O)C1(C)OC1C (stereo partly drawn)	RD	cell growth or viability, WST-1			IC50	42.8 µM
C=C1CCC2C(C)(CO)C(=O)CCC2(C)C1CCC1=CCOC1=O (stereo not drawn)	UGT2B7	enzyme activity, inhibitor		100 µM	inhibition	94%
C/C=C(/C)C(=O)O[C@@H]1[C@H](OC(C)=O)c2c(ccc3ccc(=O)oc23)OC1(C)C	RD	cell growth or viability, WST-1			IC50	44.4 µM
CCOC(=O)CC1SC(=NN=Cc2ccccc2Cl)NC1=O (stereo not drawn)	LLC-MK2	cell growth or viability, MTT		96 h, pH 7.2	CC50	229 µM
C[C@@H](Nc1cc(F)cc(F)c1)c1cc(C(=O)N(C)C)cc2c(=O)cc(N3CCOCC3)oc12			human, plasma	oral, 30 mg, patients	Tmax	1.53 h
C=C1CC[C@@H]2[C@](C)(CO)[C@H](O)CC[C@@]2(C)[C@@H]1C/C=C1/C(=O)OC[C@H]1O	UGT2B7	enzyme activity, inhibitor		100 µM, pH 7.4	inhibition	94%
CCOC(=O)CC1SC(=NN=Cc2cccc(Br)c2)NC1=O (stereo not drawn)	LLC-MK2	cell growth or viability, MTT		96 h, pH 7.2	CC50	446 µM
COc1cc(OC)cc(N(CCNC(C)C)c2ccc3ncc(-c4cnn(C)c4)nc3c2)c1	LLC-PK1		Caco-2		Papp	19.8 ×10⁻⁶ cm/s
CC(C)n1cc(C#N)c2cc(-n3cc(C(=O)O)cn3)ccc21			human, plasma	oral, 200 mg, single dose, fasted, healthy volunteers	Tmax	2.7 h
CCOC(=O)CC1SC(=NN=Cc2ccccc2OC)NC1=O (stereo not drawn)	LLC-MK2	cell growth or viability, MTT		96 h, pH 7.2	CC50	539 µM
CC1(C)CC[C@]2(C)CC[C@]3(C)[C@H]4CC=C5[C@@H](CC[C@H](O)C5(C)C)[C@]4(C)CC[C@@]3(C)[C@@H]2C1	RD	cell growth or viability, WST-1			IC50	79.8 µM
CCOC(=O)CC1SC(=NN=Cc2ccc(O)c(OC)c2)NC1=O (stereo not drawn)	LLC-MK2	cell growth or viability, MTT		96 h, pH 7.2	CC50	545 µM
COc1cccc(OC)c1-c1cc(C(=O)NC2(C(=O)O)C3CC4CC(C3)CC2C4)nn1-c1ccc(C(=O)N(C)CCCN(C)CCCN(C)C(=O)CN2CCN(CC(=O)[O-])CCN(CC(=O)[O-])CCN(CC(=O)[O-])CC2)cc1C(C)C.[177Lu+3] (stereo not drawn)	HT-29		liver	intravenous, 4 h, tumour-bearing	tracer uptake	3.1 %ID/g
